Source: PubChem (The Scripps Research Institute Molecular Screening Center)
OXTR potentiate – potentiators of human oxytocin receptor; P30559; CHO-OTR cells, Fluo-8 calcium fluorescence, potentiator mode; 0% = oxytocin EC15, 100% = EC100; activation, % at 3 µM; actives 0.061% (n = 320,000);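 active = activation above that plate's cutoff, the mean activation of tested compounds plus 3 SD, cut at about 6.6% in these data, passing the limit was not always enough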
Target sequence (P30559 whole entry, looked up): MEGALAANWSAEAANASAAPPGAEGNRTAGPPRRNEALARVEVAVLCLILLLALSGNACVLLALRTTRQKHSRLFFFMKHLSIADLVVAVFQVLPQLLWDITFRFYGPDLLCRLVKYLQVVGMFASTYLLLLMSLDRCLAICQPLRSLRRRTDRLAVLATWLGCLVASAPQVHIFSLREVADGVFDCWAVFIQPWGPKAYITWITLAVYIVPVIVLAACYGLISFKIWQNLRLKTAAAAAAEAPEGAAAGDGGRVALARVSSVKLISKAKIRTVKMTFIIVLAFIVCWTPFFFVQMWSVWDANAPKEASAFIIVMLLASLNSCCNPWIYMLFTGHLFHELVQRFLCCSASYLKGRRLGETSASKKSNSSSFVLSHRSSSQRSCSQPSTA
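Assay system: CHO cell line stably expressing human OTR. Reagent: EC15 oxytocin agonist. Dosing: single dose, 3.0 µM nominal final compound concentration. Timing: compound 6 min at room temperature before oxytocin, 100 s read. Signal: kinetic Fluo-8 calcium fluorescence. Controls: oxytocin EC15 low and EC100 high.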
TAAR1 antag – human TAAR1 antagonism; CHO RD-HGA16 TAAR1, Fluo-8 calcium fluorescence, antagonist; inhibition, % at 3 µM; actives 1.5% (n = 360,000); AID 624466;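 active = inhibition above a per-plate cutoff, the mean inhibition of test compounds on that plate plus 3 SD, cut at about 49% in these data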
Target sequence (Q96RJ0 whole entry, looked up): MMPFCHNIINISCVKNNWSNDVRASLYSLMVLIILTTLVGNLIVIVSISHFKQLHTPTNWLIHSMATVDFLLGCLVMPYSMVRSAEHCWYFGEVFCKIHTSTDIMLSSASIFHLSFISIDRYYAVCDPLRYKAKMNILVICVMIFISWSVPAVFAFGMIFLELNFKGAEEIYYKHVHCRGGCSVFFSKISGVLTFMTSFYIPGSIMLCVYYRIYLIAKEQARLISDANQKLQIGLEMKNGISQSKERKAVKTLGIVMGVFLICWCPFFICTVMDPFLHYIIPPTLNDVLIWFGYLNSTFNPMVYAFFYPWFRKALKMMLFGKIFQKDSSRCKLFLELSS
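Test system: CHO RD-HGA16 cells bearing hTAAR1 | Reagent: β-PEA, EC80 | Compound dosing: 3 µM, single point | Schedule: Dye loading 75 min at 37 °C, then 30 min room temperature | Signal: Calcium fluorescence with Fluo-8 | Evaluation: Percent inhibition of PEA-evoked calcium signal, max/basal emission ratio | Control set: DMSO-only wells and EC80 β-PEA-stimulated wells | Repeats: Singlicate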
TAAR1 ag – agonists of human TAAR1; actives 0.99% (n = 360,000); CHO RD-HGA16 TAAR1, Fluo-8 calcium fluorescence; vehicle wells 0%, saturating PEA agonist 100%; activation, % at 3 µM;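 active = activation above the mean activation of all test compounds in the run plus 3 SD, cut at about 38% in these data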
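System: CHO RD-HGA16 cells carrying human TAAR1 plus Gα16; Incubation: 17-24 h seeding, 75 min 37 °C dye, 30 min RT; Measured by: Fluo-8 fluorescence, 5 s baseline then 140 s kinetic read; Control set: DMSO and PEA EC100; Replication: single well for each compound.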
OXTR ag – agonists of human oxytocin receptor; activation, % at 3 µM; P30559; actives 0.32% (n = 320,000); CHO-OTR cells, Fluo-8 calcium fluorescence; normalized: DMSO 0%, oxytocin 100%;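 active = activation above the mean of all tested compounds plus 3 SD, cutoff set per screening run, cut at about 20% in these data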;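 note: peak over basal fluorescence ratio from a 100 s FLIPR kinetic read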
V1aR counter – counter-screen for oxytocin receptor agonists: human V1a receptor agonists; P37288; CHO-V1R cells, Fluo-8 calcium fluorescence, agonist mode; 0% DMSO, 100% 3 nM vasopressin; activation, % at 3 µM; actives 0.25% (n = 320,000);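 active = activation above the mean activation of all tested compounds plus 3 SD, per screening run, cut at about 20% in these data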;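 note: signal is peak over basal fluorescence ratio across a 100 second FLIPR read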
TAAR1 ag conf – confirmation of human TAAR1 agonists; shares compounds with TAAR1 ag; CHO RD-HGA16 TAAR1, Fluo-8 calcium fluorescence; scaled: DMSO 0%, maximal phenethylamine 100%; activation, % at 3 µM; actives 82% (n = 2,400); AID 651783;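 active = activation above a cutoff set at the run's mean compound activation plus 3 SD, cut at about 39% in these data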
Ga16 nonsel ag – nonselective agonism, TAAR1 counter-screen; activation, % at 3 µM; actives 50% (n = 2,400); AID 651787; shares compounds with TAAR1 ag; CHO-Ga16 parental, Fluo-8 calcium fluorescence; normalized to maximal ATP response, DMSO zero;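 active = activation above the run cutoff, the mean activation over all tested wells plus 3 SD, cut at about 12% in these data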
TAAR1 desens – counter-screen for human TAAR1 agonists: agonists that desensitize TAAR1 | shares compounds with TAAR1 ag | CHO RD-HGA16 hTAAR1, Fluo-8 calcium, beta-PEA response inhibition | inhibition, % at 3 µM | actives 46% (n = 2,400);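 active = inhibition above the run cutoff, the mean inhibition of all test compounds plus 3 SD, cut at about 49% in these data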;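 note: beta-PEA stimulus applied at its EC80; loss of beta-PEA calcium signal after compound pretreatment read as receptor desensitization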
Ga16 nonsel ant – nonselective Ga16 antagonist in TAAR1 agonist counter-screen. actives 39% (n = 2,400). CHO-Ga16 ATP-induced calcium, Fluo-8 fluorescence. shares compounds with TAAR1 ag. inhibition, % at 3 µM;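 active = inhibition above the plate's mean compound inhibition plus 3 SD, computed per plate, cut at about 22% in these data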
Large screens that a line does not name were inactive (follow-up assays come after a bar, where shown). Most compounds without a hit are left out; they make up all but 2.3% or so of the library.

COC(=O)C1=C(C)N(C)C(=NCc2ccc(OC)cc2)NC1c1ccccc1C(F)(F)F (centres undefined)	none (no result: OXTR potentiate, OXTR ag, V1aR counter)
CC(C)(C)c1ccc(OCCCNCc2ccccc2)cc1	TAAR1 ag 74 | TAAR1 ag conf 69 | Ga16 nonsel ag 33 | TAAR1 desens inactive | Ga16 nonsel ant inactive
O=C(COc1cccc2cccnc12)N1CCc2ccccc2C1	TAAR1 ag 52.2 | TAAR1 ag conf inactive | Ga16 nonsel ag inactive | TAAR1 desens inactive | Ga16 nonsel ant inactive
O=c1[nH]c(CSc2ncn[nH]2)nc2ccccc12	TAAR1 ag 42 | TAAR1 ag conf inactive | Ga16 nonsel ag inactive | TAAR1 desens inactive | Ga16 nonsel ant inactive
O=[N+]([O-])c1ccc(-c2nn(-c3ccccc3)cc2/C=N/n2c(-c3ccncc3)n[nH]c2=S)cc1	none
CC1(C)CC(=O)C(C=NCCc2ccc(O)cc2)=C(O)C1	TAAR1 ag 66 | TAAR1 ag conf 106 | Ga16 nonsel ag inactive | TAAR1 desens 79 | Ga16 nonsel ant inactive
COCc1cc(C)nc(N2CCNCC2)c1C#N	TAAR1 ag 53 | TAAR1 ag conf 57 | Ga16 nonsel ag inactive | TAAR1 desens inactive | Ga16 nonsel ant inactive
CCOCCCn1c(=S)[nH]c2cc(C(=O)NCCCN(CC)CC)ccc2c1=O	none
C[C@H](O)[C@@H]1C(=O)N2CCc3ccc(-c4cccc(F)c4)cc3[C@@H]2C[C@@H]1N(C)C(=O)Nc1ccccc1	none (no result: OXTR potentiate, OXTR ag, V1aR counter)
O=C1N[C@@H](Cc2ccccc2)COC(=O)[C@H](Cc2ccc(F)cc2)C/C=C\C[C@@H]1CC(=O)N(CCO)Cc1ccccc1	none
CCN1C(=O)/C(=C/C=C2\N(CC)c3cc(S(=O)(=O)N(C)C)ccc3N2c2ccccc2)SC1=S	TAAR1 ag 62 | TAAR1 ag conf 48 | Ga16 nonsel ag 56 | TAAR1 desens 72 | Ga16 nonsel ant 78
CN1CCN(C2Cc3ccccc3Sc3ccc(Cl)cc32)CC1 (centres undefined)	none
COc1cccc(-c2nc(CS(=O)CC(=O)NCCc3ccccc3)c(C)o2)c1 (centres undefined)	TAAR1 ag 49 | TAAR1 ag conf 52 | Ga16 nonsel ag inactive | TAAR1 desens inactive | Ga16 nonsel ant inactive
C=CCN=C1NC(c2ccccc2)C(C(=O)OC)=C(C)N1Cc1cccc(C(F)(F)F)c1 (centres undefined)	TAAR1 antag 87, TAAR1 ag 116 (no result: OXTR potentiate, OXTR ag, V1aR counter) | TAAR1 ag conf 92 | Ga16 nonsel ag 61 | TAAR1 desens 81 | Ga16 nonsel ant 67
Cc1ccc(NC(=O)c2ccc3nsnc3c2)c(Cl)c1	TAAR1 ag 57 | TAAR1 ag conf inactive | Ga16 nonsel ag inactive | TAAR1 desens inactive | Ga16 nonsel ant inactive
Cc1cc(C)c(CN2CCN(CCCn3cnc(C(=O)Nc4ccc(C)c(C)c4)n3)CC2)c(C)c1	none (no result: OXTR potentiate, OXTR ag, V1aR counter)
CC(C)(C)NC(=O)NC(=O)CN1C(=O)NC(c2ccccc2)(c2ccccc2)C1=O	none
CN(Cc1ccccc1)C(=O)c1nc[nH]c1C(=O)N1CCc2ccccc2C1	none
CCCCCNC(=O)C1CC=CCC1C(=O)O (centres undefined)	TAAR1 ag 49 | TAAR1 ag conf inactive | Ga16 nonsel ag inactive | TAAR1 desens inactive | Ga16 nonsel ant inactive
O=C(Nc1cccnc1)c1cc(F)c(F)cc1Cl	none
O=C(N[C@@H](Cc1cccnc1)C(=O)N1CCC[C@H]1C(=O)NCc1ccccc1)c1ccc(Cl)cc1Cl	none (no result: OXTR potentiate, OXTR ag, V1aR counter)
N#Cc1cc(C(=O)c2cc(F)ccc2O)cn(-c2nccs2)c1=O	TAAR1 antag 68, TAAR1 ag 105, OXTR ag 135, V1aR counter 84 | TAAR1 ag conf 91 | Ga16 nonsel ag 112 | TAAR1 desens 67 | Ga16 nonsel ant 74
COc1cccc(-c2c(C(=O)N/N=C/c3ccoc3)nnn2-c2nonc2N)c1	TAAR1 ag 72.3 | TAAR1 ag conf 128.6 | Ga16 nonsel ag 76.0 | TAAR1 desens inactive | Ga16 nonsel ant inactive
Nc1nc(Nc2ccccc2)nc2ccccc12	TAAR1 antag 91, TAAR1 ag 103 | TAAR1 ag conf 95 | Ga16 nonsel ag inactive | TAAR1 desens 100 | Ga16 nonsel ant inactive
O=S(=O)(CCN(CCS(=O)(=O)C(F)(F)F)CC1CCCO1)C(F)(F)F (centres undefined)	none
Cc1c(Br)c(C(F)(F)F)nn1CC(=O)N(C)C1CCCCC1	none
N#Cc1cc(C(=O)c2ccccc2O)cn(-c2nccs2)c1=O	TAAR1 antag 71, TAAR1 ag 126, OXTR ag 90, V1aR counter 55 | TAAR1 ag conf 90 | Ga16 nonsel ag 84 | TAAR1 desens 65 | Ga16 nonsel ant 59
CC(=O)NCCC(=O)N1CCCC(N(C)CCc2ccccc2)C1 (centres undefined)	none
C=CCN=C1NC(c2cccc(C(F)(F)F)c2)C(C(=O)OC)=C(C)N1Cc1ccccc1C(F)(F)F (centres undefined)	none (no result: OXTR potentiate, OXTR ag, V1aR counter)
Cn1cccc1/C=C1\CCC/C(=C\c2cccn2C)C1=O	TAAR1 antag 88, TAAR1 ag 165, OXTR ag 75, V1aR counter 44 | TAAR1 ag conf inactive | Ga16 nonsel ag 36 | TAAR1 desens inactive | Ga16 nonsel ant 46
O=C(CNC(=O)c1cccc(F)c1)N/N=C/C=C/c1ccccc1	none (no result: TAAR1 antag, TAAR1 ag) | Ga16 nonsel ag inactive | Ga16 nonsel ant inactive
COc1cc2c(cc1OC)-c1nnnn1C(C)(C)C2	none
O=[N+]([O-])c1ccccc1NC(=S)N/N=C/c1ccc(O)c(O)c1	TAAR1 ag 52 | TAAR1 ag conf 84 | Ga16 nonsel ag inactive | TAAR1 desens 56 | Ga16 nonsel ant inactive
